Here are results for 5 compounds from ChEMBL document CHEMBL3414541, “Discovery of new thienopyrimidinone derivatives displaying antimalarial properties toward both erythrocytic and hepatic stages of Plasmodium” (Eur J Med Chem, 2015).

A short description of data set [1]: Cytotoxicity against CHO cells assessed as cell viability after 24 hrs by MTT assay. Type of data set: cell-based, Cricetulus griseus. Particulars: chinese hamster. In outline: (§1)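 Cells were kept in RPMI with 10% FBS. 5×10^3 cells/well were settled 24 h, then exposed to compound from DMSO (final <0.5%): CHO for 24 h, HepG2 for 72 h, in duplicate. Wells were checked for precipitate. MTT was added for 2 h at 37 °C, formazan dissolved in DMSO, and A570 read (630 nm reference). Viability is % of untreated cells; CC50 from non-linear regression, mean of three experiments.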
Background: Tetrazolium assays rely on reduction of a dye to a coloured formazan, in cell work by metabolically active cells.

Data set [2] in a line: (§2) Cytotoxicity against human HepG2 cells assessed as cell viability after 72 hrs by MTT assay. In kind it is cell-based. Conditions: HepG2 cells. A digest of the protocol: as §1
Data set [3] has as its system Plasmodium falciparum. Put plainly: Antiplasmodial activity against chloroquine-sensitive Plasmodium falciparum 3D7 infected in human erythrocytes assessed as parasite growth inhibition after 72 hrs by SYBR Green I dye-based fluorescence assay. Type of data set: functional, organism-based. A digest of the protocol: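 Parasites grown in A+ human erythrocytes (2.5% haematocrit) in RPMI 1640 with 25 mM HEPES, 25 mM NaHCO3 and 10% A+ serum, at 37 °C under 6% CO2/14% O2/80% N2. Rings were sorbitol-synchronized. Compounds in DMSO (<0.5% final) were incubated 72 h at 2% haematocrit and 1% parasitaemia. SYBR Green lysis read at ex 497/em 520 nm; duplicates; IC50 from three independent experiments.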

Data set [4] deals with Plasmodium falciparum. In words: Antiplasmodial activity against multi-drug resistant Plasmodium falciparum K1 infected in human erythrocytes assessed as parasite growth inhibition after 72 hrs by SYBR Green I dye-based fluorescence assay. In kind it is functional, organism-based. Conditions: read-out: IC50.
Data set [5] in a line: Selectivity index, ratio of CC50 for human HepG2 cells to IC50 for chloroquine-sensitive Plasmodium falciparum 3D7 infected in human erythrocytes. In kind it is functional. A digest of the protocol: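 SI = HepG2 CC50 (72 h MTT) / P. falciparum IC50. […] Cultures were exposed 72 h at 37 °C to compound (DMSO final <0.5%), in duplicate. Growth was read by SYBR Green I lysis fluorescence (ex 497, em 520 nm), from three independent experiments.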

The subject of a further data set is Plasmodium yoelii. Put plainly: Antiplasmodial activity against liver stage of Plasmodium yoelii 17X NL sporozoites infected in human HepG2 cells expressing CD81 after 48 hrs by DAPI staining-based immunofluorescence analysis. Conditions: HepG2, 48 h. Type of data set: functional, organism-based. A digest of the protocol:
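HepG2/CD81 cells were grown in D-MEM with 10% FBS. 25×10^3 cells/well went on collagen-coated wells; after 24 h they received compound and 5000 P. yoelii sporozoites together, then were spun 900 × g for 10 min at 4 °C. Treatment was renewed at 3 h and 24 h. At 48 h cells were methanol-fixed, stained with anti-HSP70 immunofluorescence, and parasites counted by microscopy. IC50 is 50% fewer parasites than in 0.5% DMSO controls.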

A short description of data set [6]: Cytotoxicity against human HepG2 cells expressing CD81 assessed as cell viability after 72 hrs by MTT assay. Type of data set: cell-based.
Data set [7] is described as follows: Selectivity index, ratio of CC50 for human HepG2 cells expressing CD81 to IC50 for liver stage of Plasmodium yoelii 17X NL sporozoites infected in human HepG2 cells expressing CD81. In kind it is functional.
Data set [8] is described as follows: Selectivity index, ratio of CC50 for human HepG2 cells to IC50 for multi-drug resistant Plasmodium falciparum K1 infected in human erythrocytes.
A further data set concerns HepG2. Described as §2. Type of data set: cell-based. Particulars: hepg2, 72 h, 72 h, read-out: CC50. A digest of the protocol: as §1
In the next data set the test system is Leishmania donovani. Put plainly: Antileishmanial activity against promastigote stage of Leishmania donovani assessed as parasite growth inhibition after 72 hrs by MTT assay. Type of data set: functional, organism-based. In outline:
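L. donovani promastigotes were grown at 27 °C in Schneider's medium with 10% FBS. 1×10^6 log-phase cells/well were exposed to compound from DMSO (final <0.5% v/v) for 72 h at 27 °C, in duplicate. MTT was then added for 6 h, formazan dissolved in DMSO, and A570 read (630 nm reference). IC50 came from non-linear regression, mean of three independent experiments.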

In a further data set the test system is Toxoplasma gondii. In words: Antitoxoplasmic activity against tachyzoite stage of Toxoplasma gondii PRU transfected with beta galactosidase infected in HFF assessed as parasite growth inhibition after 96 hrs by colorimetric microtiter assay. In kind it is functional. In outline: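 Confluent HFF monolayers (1×10^4 seeded) were infected with 2×10^3 PRU-β-Gal tachyzoites for 3 h. Compounds from DMSO (final <0.5%) were then added in triplicate for 96 h at 37 °C. CPRG was added at 500 µM final for 24 h more, then A570 read (630 nm reference). IC50 came from non-linear regression, mean of three experiments.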

The subject of data set [9] is Salmonella typhimurium. Put plainly: Mutagenicity in Salmonella typhimurium TA97A at 2.5 mM after 1 hr by Ames test in absence of S9 fraction. Type of data set: toxicity, organism-based. Particulars: salmonella enterica subsp. enterica serovar typhimurium, 2500 µM. A digest of the protocol: (§3)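 Tester strains were grown overnight in nutrient broth. 0.1 mL culture was incubated 1 h at 37 °C with shaking with compound (2.5–25 mM DMSO solutions), with or without 4% S9 mix. Top agar was added and the mix plated on Vogel-Bonner agar. Revertants were counted after 48 h at 37 °C in the dark. A twofold rise over spontaneous revertants counts as mutagenic.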
Background: In the Ames test, an excess of revertant colonies over the control signals mutagenicity.

Data set [10] deals with Salmonella typhimurium. In words: Mutagenicity in Salmonella typhimurium TA100 at 2.5 mM after 1 hr by Ames test in absence of S9 fraction. Type of data set: toxicity, organism-based. Conditions: salmonella enterica subsp. enterica serovar typhimurium, 2500 µM. A digest of the protocol: as §3
For data set [11], the system named is Salmonella typhimurium. In words: Mutagenicity in Salmonella typhimurium TA97A at 2.5 mM after 1 hr by Ames test in presence of S9 fraction. Type of data set: toxicity, organism-based. Particulars: salmonella enterica subsp. enterica serovar typhimurium, s9, 1 h, 2500 µM. A digest of the protocol: (§4)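 Tester strains were grown overnight in nutrient broth. Top agar was added and the mix plated on Vogel-Bonner agar. Revertants were counted after 48 h at 37 °C in the dark. A twofold rise over spontaneous revertants counts as mutagenic.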

Data set [12] relates to Salmonella typhimurium. Put plainly: Mutagenicity in Salmonella typhimurium TA100 at 2.5 mM after 1 hr by Ames test in presence of S9 fraction. In kind it is toxicity, organism-based. Conditions: salmonella enterica subsp. enterica serovar typhimurium, s9, 1 h, 2500 µM. A digest of the protocol:
as §4

Data set [13] in a line: Genotoxicity in DNA (unknown origin) incubated for 24 hrs in dark condition by methyl green displacement assay. A digest of the protocol:
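DNA-methyl green (4 mg in 20 mL 0.05 M Tris-HCl pH 7.5 with 7.5 mmol/L MgSO4) was shaken 24 h at 37 °C. It was then added to compound from DMSO (final <0.5%). A630 was read, and read again after 24 h at room temperature in the dark. DC50 is the concentration displacing 50% of methyl green.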

Data set [14] can be described thus: Inhibition of hemozoin polymerization after 24 hrs by spectroscopic analysis. Type of data set: functional. A digest of the protocol:
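Hemozoin (4 mM solution in 0.1 M NaOH) was mixed with compound at drug:heme ratios of 1:1 to 8:1, in triplicate. Acetic acid was added to pH 3, and samples were incubated 24 h at 37 °C. Soluble, DMSO-soluble and pellet fractions were separated by centrifugation. Each fraction was quantified at A405 against a hemozoin standard curve. IC50 is 50% decrease in polymerization.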

A short description of data set [15]: Inhibition of Plasmodium falciparum DHFR after 48 hrs. A digest of the protocol:
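Recombinant S. cerevisiae whose own DHFR is replaced by the P. falciparum DHFR domain was used. 1×10^4 cells were grown in YEPD with compound from DMSO (final <0.5%) at 30 °C for 48 h, in duplicate. Growth was read as A660. IC50 (50% growth inhibition) came from non-linear regression.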

For data set [16], the system named is Plasmodium falciparum. Put plainly: Antiplasmodial activity against multi-drug resistant Plasmodium falciparum K1 infected in human erythrocytes assessed as parasite growth inhibition after 72 hrs by SYBR Green I dye-based fluorescence assay in presence of ascorbic acid. Type of data set: functional, organism-based. Conditions: K1, 72 h. A digest of the protocol: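 Same SYBR Green I 72 h growth assay on the K1 strain (2% haematocrit, 1% parasitaemia, 37 °C, 6% CO2/14% O2/80% N2, DMSO <0.5%), with 800 µM ascorbic acid in the medium as radical trap. Duplicates; artesunate as positive control; IC50 derived.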

Data set [17] concerns Plasmodium falciparum. In words: Antiplasmodial activity against multi-drug resistant Plasmodium falciparum K1 infected in human erythrocytes assessed as depolarization of mitochondrial membrane at IC50 after 20 mins by flow cytometric analysis. In kind it is functional, organism-based. (Flow cytometry measures light scatter and fluorescence of single cells or particles in a stream.)

Activity calls are given as the source filed them. The rule behind the calls is not given here. A value given as a limit tells only on which side of the number the result lay.

The term CC50 denotes the concentration that lowers cell viability or growth by half. As to `COc1cccc2c1C(=O)c1c(O)c3c(c(O)c1C2=O)C[C@@](O)(C(=O)CO)C[C@@H]3O[C@H]1C[C@H](N)[C@H](O)[C@H](C)O1` [DOXORUBICIN], in data set [1], the CC50 at 24 h turned out to be 0.6 µM.

What is called IC50 is the concentration at which inhibition is half-maximal. As for `CC(C)(C)Nc1nc2cc(-c3ccc(Cl)cc3)sc2c(=O)[nH]1.O=C(O)/C=C/C(=O)O`, the CC50 at 72 h in data set [2] was 15.6 µM; in data set [6], more than 120 µM. Besides, the results for the IC50 in the data set on Plasmodium falciparum [3], in the data set on Plasmodium falciparum [4] and in the data set with Plasmodium yoelii were 0.168 µM, 0.8 µM and 0.06 µM, respectively. Besides, the “Ratio CC50/IC50” value in data set [5] is reported as 93; in data set [7], more than 2000; in data set [8], 78.

Take `Cc1ccc(-c2cc3nc(NC(C)C)[nH]c(=O)c3s2)cc1.O=C(O)/C=C/C(=O)O`: the CC50 at 72 h in [2] was 26.9 µM; in data set [6], more than 111 µM. The IC50 in the data set on Plasmodium falciparum [3] (Plasmodium falciparum, 3D7, 72 h) turned out to be 0.182 µM; in the data set with Plasmodium falciparum [4], 0.8 µM; in the data set with Plasmodium yoelii, 0.12 µM. Further, the “Ratio CC50/IC50” value in data set [5] is 148; in data set [7], more than 925; in data set [8], 135.

Consider `Cc1ccc(-c2cc3nc(NC(C)C)[nH]c(=O)c3s2)cc1`, for which the CC50 in the data set with HepG2 came to 49.4 µM. Besides, the IC50 with Plasmodium falciparum [3] is 0.247 µM; in the data set on Plasmodium falciparum [4], 0.8 µM; with Leishmania donovani, more than 10 µM; in the data set with Toxoplasma gondii, more than 10 µM; in [14], more than 25000 µM; in [15], more than 250 µM. For the same compound, in the data set on Plasmodium falciparum [16], the IC50 came out at 0.9 µM. The figures for the “Ratio CC50/IC50” value in data set [5] and in [8] were 202 and 62, respectively. The Activity result in the data set with Salmonella typhimurium [9], in the data set with Salmonella typhimurium [10], with Salmonella typhimurium [11] and in the data set with Salmonella typhimurium [12] was “Non-toxic” throughout. Further, the DC50 in data set [13] was more than 25000 µM.

On to `CC(C)(C)Nc1nc2cc(-c3ccc(Cl)cc3)sc2c(=O)[nH]1`, for which, in the data set on Plasmodium falciparum [17], the outcome was inactive.
